Data: ChEMBL document CHEMBL1125833, “Anxiolytic properties of certain annelated [1,2,4]triazolo[1,5-c]pyrimidin-5(6H)-ones” (J Med Chem, 1991)
Where “and” joins values, the source holds several entries; their conditions need not be identical. Identical values can stand only once.

Assays:
[1] = biological target: GABA-A receptor; anion channel; experiment: Displacement of [3H]flunitrazepam (FNZ) from GABA-A benzodiazepine receptor in rat forebrain
[2] = biological target: GABA-A receptor; anion channel (Rattus norvegicus) (UniProt O09028+P15431+P18506+P18508+P19969+P20236+P23574+P23576+P28471+P28473+P30191+P62813+P63079+P63138+Q91ZM7+Q9ES14); experiment: GABA ratio measured by the IC50 in the absence of GABA compared to the IC50 in the presence of GABA in rats.
Outline: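 Modified [3H]flunitrazepam binding in rat forebrain, with IC50 measured with and without GABA. Ratio = IC50 without GABA divided by IC50 with GABA.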

Rattus norvegicus [3] = experiment: Compound tested for its effect on conflict (FR) operant responding of rats at a dose of 10.0 mg/Kg administered perorally.; assay type: functional
Outline: (§1)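 Cook-Davidson conflict procedure in rats given oral doses. Rats lever-press for milk reward with shock (conflict, FR) and without shock (nonconflict, VI). Value is % change in response rate, with significance set at P < 0.05. The minimally effective oral dose is taken as the dose raising conflict responding or lowering VI responding.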

Rattus norvegicus [4] = species: Rattus norvegicus; experiment: Anxiolytic response measured by antagonism of pentylenetetrazole discriminative stimuli in rats.; assay type: functional
Outline: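 Rats trained to discriminate a subconvulsant dose of pentylenetetrazole (PTZ) from vehicle. Test compound given 30 min before the PTZ dose. Antagonism of the PTZ stimulus is scored as the anxiolytic response. ED50 values by probit analysis, with 95% confidence limits.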

Rattus norvegicus [5] = experiment: Compound tested for its effect on conflict (FR) operant responding of rats at a dose of 30.0 mg/Kg administered perorally.; assay type: functional; outline: as §1
Rattus norvegicus [6] = experiment: Minimal effective oral dose to cause VI response decrement in rats.; assay type: functional; outline: as §1
Rattus norvegicus [7] = experiment: Compound tested for its effect on Nonconflict (VI) operant responding of rats at a dose of 10.0 mg/Kg administered perorally.; assay type: functional; outline: as §1
Rattus norvegicus [8] = experiment: Compound tested for its effect on Nonconflict (VI) operant responding of rats at a dose of 3.0 mg/Kg administered perorally.; assay type: functional; outline: as §1
Rattus norvegicus [9] = experiment: Compound tested for its effect on conflict (FR) operant responding of rats at a dose of 3.0 mg/Kg administered perorally.; assay type: functional; outline: as §1
Rattus norvegicus [10] = experiment: Minimal effective oral dose to cause increase in conflict response in rats after po administration.; assay type: functional; outline: as §1
Rattus norvegicus [11] = experiment: Compound tested for its effect on Nonconflict (VI) operant responding of rats at a dose of 30.0 mg/Kg administered perorally.; assay type: functional; outline: as §1
Rattus norvegicus [12] = experiment: Minimal effective oral dose to cause ethanol interaction in rats.; assay type: functional
Outline: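 Rotorod test of ethanol interaction in male Wistar (Crl:(WI)BR) rats, 130–160 g. Vehicle or test compound (0, 1, 3, 10 mg/kg) given orally 30 min before ethanol. Graded ethanol doses given ip 30 min before rotorod testing. Ethanol ED50 reported with confidence limits, P < 0.05.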

Rattus norvegicus [13] = experiment: Compound tested for its effect on Nonconflict(VI) operant responding of rats at a dose of 30.0 mg/kg administered perorally.; assay type: functional; conditions: route oral; outline: as §1
Rattus norvegicus [14] = experiment: Compound tested for its effect on conflict(FR) operant responding of rats at a dose of 10.0 mg/kg administered perorally.; assay type: functional; conditions: route oral; outline: as §1
Rattus norvegicus [15] = experiment: Compound tested for its effect on conflict(FR) operant responding of rats at a dose of 30.0 mg/kg administered perorally.; assay type: functional; conditions: route oral; outline: as §1
Rattus norvegicus [16] = experiment: Compound tested for its effect on Nonconflict(VI) operant responding of rats at a dose of 10.0 mg/kg administered perorally.; assay type: functional; conditions: route oral; outline: as §1
Rattus norvegicus [17] = experiment: Compound tested for its effect on conflict(FR) operant responding of rats at a dose of 3.0 mg/kg administered perorally.; assay type: functional; conditions: route oral; outline: as §1
Rattus norvegicus [18] = experiment: Compound tested for its effect on Nonconflict(VI) operant responding of rats at a dose of 3.0 mg/kg administered perorally.; assay type: functional; conditions: route oral; outline: as §1
Rattus norvegicus [19] = experiment: Anxiolytic response at 10 mg/Kg measured by antagonism of pentylenetetrazole discriminative stimuli in rats.; assay type: functional
Rattus norvegicus [20] = experiment: Anxiolytic response at 30 mg/Kg measured by antagonism of pentylenetetrazole discriminative stimuli in rats.; assay type: functional
Rattus norvegicus [21] = experiment: Compound tested for its effect on conflict (FR) operant responding of rats at a dose of 30.0 mg/Kg administered perorally; assay type: functional; outline: as §1

| Compound | IC50 [1] | GABA ratio [2] | ED50 (Rattus norvegicus [4]) | MED (Rattus norvegicus [10]) | other results |
| --- | --- | --- | --- | --- | --- |
| CCOC(=O)N1CCc2nc(O)n3nc(-c4ccccc4F)nc3c2C1 | 12.1 nM | 1.1 |  |  |  |
| NC(=O)N1CCc2nc(O)n3nc(-c4ccccc4F)nc3c2C1 | 67 nM | 0.74 |  |  |  |
| Oc1nc2ccc(Cl)cc2c2nc(-c3ccccc3F)nn12 | 0.5 nM | 0.79 |  |  |  |
| Oc1nc2c(c3nc(-c4ccccc4F)nn13)CCCCC2 | 7.2 nM |  | 4.4 mg/kg | 10 mg/kg | Change in response rate (Rattus norvegicus [3]): 232%; Change in response rate (Rattus norvegicus [5]): 236%; MED (Rattus norvegicus [6]): 10 mg/kg; Change in response rate (Rattus norvegicus [7]): 53%; Change in response rate (Rattus norvegicus [8]): 11%; Change in response rate (Rattus norvegicus [9]): 79%; Change in response rate (Rattus norvegicus [11]): 49% |
| O=C(c1ccccc1)N1CCc2nc(O)n3nc(-c4ccccc4F)nc3c2C1 | 50 nM |  |  |  |  |
| Oc1nc2c(c3nc(-c4ccc(Cl)cc4)nn13)CN(Cc1ccccc1)CC2 | 22.4 nM | 2.45 | 6.43 mg/kg |  | Change in response rate (Rattus norvegicus [5]): 104% and 188%; MED (Rattus norvegicus [6]): 30 mg/kg; Change in response rate (Rattus norvegicus [7]): 4%; Change in response rate (Rattus norvegicus [11]): -45% |
| CN1C(=O)CN=C(c2ccccc2)c2cc(Cl)ccc21 [DIAZEPAM] |  |  | 1.23 mg/kg | 10 mg/kg | MED (Rattus norvegicus [12]): 5 mg/kg; Change in response rate (Rattus norvegicus [13]): -2%; Change in response rate (Rattus norvegicus [14]): 425%; MED (Rattus norvegicus [6]): 10 mg/kg; Change in response rate (Rattus norvegicus [15]): 257%; Change in response rate (Rattus norvegicus [16]): 30%; Change in response rate (Rattus norvegicus [17]): 159%; Change in response rate (Rattus norvegicus [18]): 4% |
| Oc1nc2c(c3nc(-c4ccccc4F)nn13)CN(Cc1ccccn1)CC2 | 0.64 nM | 1.65 |  |  | inhibition in vivo at 10 mg/kg (Rattus norvegicus [19]): 50% |
| Oc1nc2c(c3nc(-c4ccccc4F)nn13)CN(Cc1ccncc1)CC2 | 1.89 nM | 1.14 |  |  |  |
| COC(=O)CN1CCc2nc(O)n3nc(-c4ccccc4F)nc3c2C1 | 27 nM | 1.06 |  |  | inhibition in vivo at 30 mg/kg (Rattus norvegicus [20]): 12% |
| Oc1nc2c(c3nc(-c4ccccc4F)nn13)CNCC2 | 442 nM |  |  |  |  |
| Oc1nc2c(c3nc(-c4ccc[nH]4)nn13)CN(Cc1ccccc1)CC2 | 7.6 nM | 1.65 | 17.3 mg/kg |  |  |
| Oc1nc2c(c3nc(-c4ccccc4F)nn13)CN(Cc1cccnc1)CC2 | 0.74 nM | 1.4 | 3.65 mg/kg | 10 mg/kg | Change in response rate (Rattus norvegicus [14]): 322%; MED (Rattus norvegicus [6]): 10 mg/kg; Change in response rate (Rattus norvegicus [16]): -21%; Change in response rate (Rattus norvegicus [17]): 129%; Change in response rate (Rattus norvegicus [18]): -8% |
| Oc1nc2c(c3nc(-c4ccccc4F)nn13)CCCC2 | 1.7 nM |  | 2.4 mg/kg | 30 mg/kg | Change in response rate (Rattus norvegicus [21]): 132%; Change in response rate (Rattus norvegicus [11]): 1% |
| Oc1nc2c(c3nc(-c4cccc(F)c4)nn13)CN(Cc1ccccc1)CC2 | 2.4 nM | 1.6 |  |  |  |
| O=C1C2C=Nc3ccccc3C2=NN1c1ccc(Cl)cc1 (stereo not given) [CGS-9896] |  |  | 2.3 mg/kg | 10 mg/kg | MED (Rattus norvegicus [12]): 30 mg/kg |
